Screening results as filed in PubChem BioAssay.
PG9 binder – small molecules binding HIV-1 gp120 antibody PG9 | TR-FRET gp120-PG9 antibody binding | AID 624416 | 360,000 tested, 0.43% active | inhibition, % at 6.7 µM; in the data active means inhibition above about 8.5%
MC4R antagonist – blocks human MC4R cAMP signaling | P32245 | MC4R-expressing cells, MTII-stimulated cAMP, LANCE TR-FRET | inhibition, % at 6.5 µM | 360,000 tested, 0.48% active | AID 540295;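 active means inhibition above its plate's cutoff, the mean of tested wells on that plate plus 3 SD, cut at about 29% in these data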;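 further: 0% = Melanotan II alone and 100% = Melanotan II plus saturating MCL0020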
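system = U2OS cells with stable human MC4R expression | also added = Melanotan II challenge after compound preincubation | dosing = one concentration, 6.5 µM nominal | incubation = compound 30 min, challenge 1 h, detection 1 h | measured by = TR-FRET with Eu-cAMP and labeled anti-cAMP, 671 nm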
NTR1 agonist – agonists of human neurotensin receptor NTR1; activation, % at 20 µM; NTR1-U2OS beta-arrestin-GFP spot imaging, agonist mode; AID 493036; 330,000 tested, 0.17% active;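 active means activation at or above 40% of the spot to cytoplasm intensity ratio, with at least 20 cells analyzed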;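 further: 0% = DMSO without peptide and 100% = 100 nM NTR1 peptide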
Rev-erbA mod – Rev-erb alpha (human) modulation; P20393; Rev-erbα–FITC-DNA binding, fluorescence polarization, 90 min; activity, % at 10 µM; 370,000 tested, 0.79% active; AID 1259318;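 active means activity above about 14%, limit read from the data; passing the limit was not always enough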;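 further: 0% = DMSO wells with 35 nM protein and 100% = DMSO wells with 750 nM protein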
Target sequence (P20393 whole entry, looked up): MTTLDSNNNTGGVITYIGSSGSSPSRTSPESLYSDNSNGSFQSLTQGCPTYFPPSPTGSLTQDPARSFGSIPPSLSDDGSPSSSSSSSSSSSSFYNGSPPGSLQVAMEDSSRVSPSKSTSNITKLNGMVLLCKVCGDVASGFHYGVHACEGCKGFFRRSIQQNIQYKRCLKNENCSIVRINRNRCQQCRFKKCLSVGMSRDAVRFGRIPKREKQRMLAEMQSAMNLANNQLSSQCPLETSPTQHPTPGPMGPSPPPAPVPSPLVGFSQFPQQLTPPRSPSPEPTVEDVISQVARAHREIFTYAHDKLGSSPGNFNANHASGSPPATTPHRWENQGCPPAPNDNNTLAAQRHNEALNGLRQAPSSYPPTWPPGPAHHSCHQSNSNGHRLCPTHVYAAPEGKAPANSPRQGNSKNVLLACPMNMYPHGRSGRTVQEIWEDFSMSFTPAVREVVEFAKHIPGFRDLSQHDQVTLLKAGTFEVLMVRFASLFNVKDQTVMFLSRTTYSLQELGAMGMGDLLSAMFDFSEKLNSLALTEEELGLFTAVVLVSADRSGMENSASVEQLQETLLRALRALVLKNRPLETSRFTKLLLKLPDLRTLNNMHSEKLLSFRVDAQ
MC4R ag barr – agonists of human melanocortin 4 receptor (MC4R) beta-arrestin | U2OS MC4R beta-arrestin complementation, luminescence; percent of melanotan II response, DMSO zero | activation, % at 8.9 µM | 360,000 tested, 0.98% active;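 active means activation above a per-plate cutoff, the mean activation of sample wells on that plate plus 3 SD, cut at about 8% in these data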
PG9 binder conf – PG9 antibody binding, confirmed. shares compounds with PG9 binder. TR-FRET PG9 antibody binding, biochemical. inhibition, % at 6.7 µM. 1,500 tested, 90% active. AID 651571; in the data active means inhibition above about 9%
PGV04 counter – counter-screen for PG9 binders: binding control antibody PGV04; inhibition, % at 6.7 µM; TR-FRET PGV04 antibody-gp120 binding, biochemical; 1,500 tested, 95% active; shares compounds with PG9 binder; in the data active means inhibition above about 9.5%
PG9 bind DR – small molecules binding HIV-1 gp120 antibody PG9; 95 tested, under 10 active; shares compounds with PG9 binder; IC50, µM; TR-FRET PG9 antibody-gp120 binding inhibition; in the data active means IC50 below about 10 µM
PGV04 DR counter – PGV04 binding, dose response counter-screen. shares compounds with PG9 binder. TR-FRET binding to control antibody PGV04. IC50, µM. 95 tested, 20% active. AID 651937
PG126 binding DR – binds control antibody PG126 in PG9 counter-screen; shares compounds with PG9 binder; TR-FRET binding to antibody PG126, counterscreen; IC50, µM; 95 tested, 20% active; AID 651939
The depositor's hits bear a star; i = inactive; . = no result shown. Hits are enriched below; roughly 2.5% of the tested compounds scored in any of these assays. Unless noted, no stated cut-off is given here; in the data, active means IC50 below about 9 µM; inactive means the rest.

SMILES | PG9 binder | MC4R antagonist | NTR1 agonist | Rev-erbA mod | MC4R ag barr | PG9 binder conf | PGV04 counter | others
O=C(O)CCc1ccc(-c2ccc(Br)cc2)o1 | 29* | 4 | 0 | -1 | 4 | 37* | 45*
CCOc1cccc2cc(C(=O)Nc3cc(C)on3)c(=O)oc12 | 15* | 5 | 0 | 9 | 1 | 33* | 37*
CN(C)CCCN1C(=O)C(O)=C(C(=O)c2cc3ccccc3o2)C1c1ccccc1 (stereo not drawn) | 36* | 27 | 0 | 2 | -1 | 37* | 55*
Cc1nc(NCc2ccc(S(N)(=O)=O)cc2)c2c(C)c(C)sc2n1 | 41* | -2 | 0 | 16 | -1 | 22* | 31*
CN(C)S(=O)(=O)c1ccc2nc(COCc3nc4ccc(S(=O)(=O)N(C)C)cc4[nH]3)[nH]c2c1 | . | . | . | -1 | . | . | .
Cc1ccc(NC(=O)[C@@H]2CC(=O)O[C@@H]2c2ccccc2)c(C)c1 | . | . | . | 0 | . | . | .
CCOC(=O)N1CCC(NC(=O)c2cn(-c3ccc(OC)cc3)c(=O)c3ccccc23)CC1 | -2 | 5 | . | -3 | 0 | . | .
CCc1ccc2oc(C(=O)Nc3ccc(S(N)(=O)=O)cc3)c(C)c2c1 | 10* | -2 | 1 | 0 | -1 | 15* | 21*
Cc1ccc(N=Cc2ccc(O)cc2O)cc1F | 17* | -1 | 33 | 1 | 0 | 11* | 15*
CC(=O)CC[C@H]1CC[C@]2(CCCN(C(=O)c3ccccc3)C2)O1 | . | . | . | 6 | . | . | .
CCOC(=O)/C(C#N)=C/c1ccc(OCC(=O)Nc2ccc(C)c(C)c2)c(OC)c1 | -1 | 5 | 2 | 3 | 3 | . | .
COc1cc2[nH]c(=S)n(NC(=O)c3ccccc3)c(=O)c2cc1OC | 16* | 15 | 1 | 6 | -1 | 18* | 16* | PG9 bind DR=>67;PGV04 DR counter=i;PG126 binding DR=i
N/C(=N\OC(=O)COc1ccc2ccccc2c1Br)c1cccnc1 | 10* | . | 2 | 4 | . | 14* | 19*
O=[N+]([O-])c1ccc(CN2CCOCCOCCN(Cc3ccc([N+](=O)[O-])cc3Cl)CCOCC2)c(Cl)c1 | . | . | . | -3 | . | . | .
CCn1c(=S)[nH]c2nc3c(cc2c1=O)CCCC3 | 22* | -2 | 2 | 17 | -1 | 10* | 9.9* | PG9 bind DR=>67;PGV04 DR counter=i;PG126 binding DR=i
COCc1cc(N2CCNC[C@@H]2C)ccc1N1CCN(Cc2ccccc2)[C@H](C)C1 | 0 | . | . | 1 | . | . | .
Cc1ccc2c(c1)C1CS(=O)(=O)N(Cc3ccccc3)C(=O)N1C2 (stereo not drawn) | . | . | . | -1 | . | . | .
CCOC(=O)[C@]12CCCCC/C=C\1N(Cc1ccc(OC)cc1)C(=O)[C@H]2CC(=O)NCc1ccc(OC)c(OC)c1 | . | . | . | 0 | . | . | .
CN(C)S(=O)(=O)c1cccc(NC(=O)c2ccccc2OCc2ccc(F)cc2)c1 | -1 | 4 | 2 | 3 | 3 | . | .
Nn1c(=S)[nH]c2sc3c(c2c1=O)CCCC3 | 9.7* | 10 | -1 | -1 | 1 | 10* | 9.4* | PG9 bind DR=>67;PGV04 DR counter=>67;PG126 binding DR=>67
COC(=O)c1ccc(C2/C(=C(\O)c3ccc(OC)c(C)c3)C(=O)C(=O)N2c2cc(C)on2)cc1 (stereo not drawn) | 8.7* | 6 | 1 | -6 | 0 | 14* | 19*
CCc1cc2ccccc2nc1SCC(=O)Nc1cc(C)on1 | 22* | 1 | 4 | 16 | 5 | 22* | 30*
O=c1[nH]c2ccc(Cl)cc2c(O)c1Cc1ccccc1 | 9.0* | 8 | 0 | 4 | -2 | 11* | 14*
CNC(=O)c1ccc(-c2ccc(OC)cc2)s1 | -1 | 8 | 1 | -2 | 0 | . | .
NC(=O)c1ccc(NC(=O)COC(=O)c2c[nH]c3ccccc23)cc1 | 10* | 9 | 3 | 2 | -2 | 8.9* | 16*
SMILES | PG9 binder | MC4R antagonist | NTR1 agonist | Rev-erbA mod | MC4R ag barr | PG9 binder conf | PGV04 counter | others
CC[C@@]1(O)C(=O)OCc2c1cc1n(c2=O)Cc2cc3c(CN(C)C)c(O)ccc3nc2-1 | 12* | -13 | 1 | 16 | -1 | 12* | 20*
COc1cc(C=Nn2c(-c3ccccc3F)n[nH]c2=S)ccc1OCc1ccccc1 | . | . | . | 4 | . | . | .
O=c1[nH]c2cc3c(cc2cc1C(c1nnnn1C1CCCC1)N1CCSCC1)OCCO3 (stereo not drawn) | 21* | -3 | 2 | -4 | 1 | 42* | 29* | PG9 bind DR=i;PGV04 DR counter=8*;PG126 binding DR=7.8*
COc1ccc2c(c1)CCCN2C(=O)C1CCCN(S(=O)(=O)c2ccc(C(C)(C)C)cc2)C1 (stereo not drawn) | . | . | . | 0 | . | . | .
Cc1ccc(OC2CCN(C(=O)[C@@H](Cc3ccccc3)NC(=O)[C@H]3O[C@@H](n4ccc(=O)[nH]c4=O)[C@H](O)[C@@H]3O)CC2)cc1 | -1 | . | . | -3 | . | . | .
CCOc1cc(OCC)cc(C(=O)NCc2ccco2)c1 | 8.9* | -2 | 1 | -6 | -1 | 5 | 6
O=C1CCC2(CCC(c3ccccc3)CC2)N1CCCO (stereo not drawn) | . | . | . | 0 | . | . | .
CCCCCN1CCCCC(NC(=O)CSc2ccccc2)C1=O (stereo not drawn) | . | . | . | 0 | . | . | .
S=c1[nH]nc(-c2n[nH]c3c2CCC3)n1N=Cc1ccc(Br)s1 | . | . | . | -6 | . | . | .
O=C1COc2ccccc2C(c2nnnn2-c2ccc3ccccc3c2)N1C1CC1 (stereo not drawn) | . | . | . | -3 | . | . | .
Cc1cc(/C=N/n2cnnc2)c(C)n1-c1ccc(Cl)cc1 | 0 | -6 | 0 | 10 | 1 | . | .
COc1ccc(Cl)cc1C(=O)NNC(=O)c1n[nH]c2ccccc12 | 10* | 6 | -1 | 1 | 0 | 24* | 31*
CC(CCC(=O)O)C1CCC2C3CCC4CC(O)CCC4(C)C3CC(O)C12C (stereo not drawn) | -3 | 15 | . | -4 | 1 | . | .
CCCCNc1nc2c(S(=O)(=O)c3ccccc3)nnn2c2ccccc12 | 29* | 20 | -1 | 16 | 2 | 58* | 75*
COc1ccc([C@@]23CCN=C2c2[nH]c4ccccc4c2CCN3)c(N)c1 | . | . | . | -5 | . | . | .
